# Measured values from different studies.
# Lines come from different studies, so protocols differ.
# BRD9: Bromodomain-containing protein 9 (BRD9, Homo sapiens, UniProt Q9H8M2)
# PIP4K2A: Phosphatidylinositol 5-phosphate 4-kinase type-2 alpha (PIP4K2A, Homo sapiens, UniProt P48426)
# CNR2: Cannabinoid receptor 2 (CNR2, Homo sapiens, UniProt P34972)
# PKMYT1: Membrane-associated tyrosine- and threonine-specific cdc2-inhibitory kinase (PKMYT1, Homo sapiens, UniProt Q99640)
Compound,target,assay,conditions,endpoint,result
COc1cc(-c2cc(C(C)=O)n3ccccc23)c(OC)cc1C=O,BRD9,"thermal stability, DSF",200 µM,ΔTm,8.3 °C
NC/C(=C\F)COc1cccc(Cn2c(=S)[nH]c(=O)c3[nH]cnc32)c1,"Ileal sodium/bile acid cotransporter (SLC10A2, Homo sapiens, UniProt Q12908)","transporter uptake, inhibitor",30 µM,inhibition,< 50%
Cc1cc(O)c(-c2ccc([C@@H](C)CN(C)C)cc2)c2c1[nH]c(=O)c1sccc12,PIP4K2A,"enzyme activity, inhibitor",0.1 µM,inhibition,-0.0609%
COc1ccc2oc(-c3ccc4nc(N)oc4c3)c/c(=N\c3ccccc3NC(=O)CCN)c2c1,PIP4K2A,binding,1 µM,remaining binding,108%
CN(C)CCOC(=O)COc1ccc(Cl)cc1,CNR2,"ligand displacement, radioligand","1 µM, cell membranes",inhibition,-3.85%
CC(=O)ON=C1C=CC(=C(C#N)c2ccccc2)C=C1,"Serine/threonine-protein kinase haspin (HASPIN, Homo sapiens, UniProt Q8TF76)","enzyme activity, inhibitor, ADP detection",20 µM,activity vs control,57%
CCC(=O)c1cc(-c2cc(OC)c(Cn3ccnc3)cc2OC)c2ccccn12,BRD9,"thermal stability, DSF",200 µM,ΔTm,9.5 °C
C1=C/COCc2cc(ccc2OCCN2CCCC2)Nc2nccc(n2)-c2cccc(c2)COC/1,"Bone morphogenetic protein receptor type-1A (BMPR1A, Homo sapiens, UniProt P36894)",binding,0.1 µM,remaining binding,89%
COc1cc(-c2cc(C(C)=O)n3ccccc23)cc(OC)c1CN(C)C,BRD9,"thermal stability, DSF",200 µM,ΔTm,16.5 °C
Cc1ncc(-c2cc3cc(-c4c(C)ccc(O)c4C)cnc3[nH]2)cn1,PKMYT1,"cell-free assay, TR-FRET",3.333 µM,inhibition,104%
CC(=O)c1cc(-c2cccc(C(F)(F)F)c2)c2ccccn12,BRD9,"thermal stability, DSF",200 µM,ΔTm,3 °C
Cc1cc(F)cc2c(CCC(=O)N[C@@H]3C(=O)NC[C@H]3O)c(-c3ccc(F)cc3)[nH]c12,"Beta-2 adrenergic receptor (ADRB2, Homo sapiens, UniProt P07550)",cell-free assay,10 µM,inhibition,-2%
CCN1/C(=C/C(C)=O)Sc2ccc(F)cc21,CNR2,"ligand displacement, radioligand",10 µM,inhibition,16.8%
COc1cc(C(C)O)c(OC)cc1-c1cc(C(C)=O)n2ccccc12 (stereo not drawn),BRD9,"thermal stability, DSF",200 µM,ΔTm,9.9 °C
CCCCC(=O)Nc1ccc(-c2ccc3ncn(CCC)c(=O)c3c2)cn1,PKMYT1,"binding, competition with immobilised ligand",0.5 µM,remaining binding,86%
